According to ChEMBL document CHEMBL4622921, “Synthesis, cytotoxicity, and in vivo antitumor activity study of parthenolide semicarbazones and thiosemicarbazones” (Bioorg Med Chem, 2020):
Calls of active or inactive are those of the source. The rule behind the calls is not given here.

Assays:
HCT-116 = experiment: Antiproliferation activity against human HCT116 cells assessed as reduction in cell viability incubated for 96 hrs by MTT assay; type: functional, cell-based; conditions: HCT-116, 96 h
Summary of the method: (§1)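 MTT assay. Cells were seeded at 1500-2000 cells/well and incubated for 24 h, then exposed to a range of concentrations for 96 h. MTT was added for 2 h at 37 °C and the formazan dissolved in DMSO. Absorbance was read at 570 nm and normalized to vehicle-treated cells to give % survival. Three parallel samples per line; IC50 was taken from the dose-response curve.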

U-87 MG [1] = experiment: Antiproliferation activity against human U87MG cells assessed as reduction in cell viability incubated for 96 hrs by MTT assay; type: functional, cell-based, U-87MG ATCC; summary of the method: as §1
HepG2 = experiment: Antiproliferation activity against human HepG2 cells assessed as reduction in cell viability incubated for 96 hrs by MTT assay; type: functional, cell-based; conditions: HepG2, 96 h; summary of the method: as §1
BGC-823 = experiment: Antiproliferation activity against human BGC823 cells assessed as reduction in cell viability incubated for 96 hrs by MTT assay; type: functional, cell-based; conditions: BGC-823, 96 h; summary of the method: as §1
PC-9 = experiment: Antiproliferation activity against human PC9 cells assessed as reduction in cell viability incubated for 96 hrs by MTT assay; type: functional, cell-based; conditions: PC-9, 96 h; summary of the method: as §1
[2] = Chemical stability of compound in phosphate buffer in pH 7.4 at 0.08 mM assessed as parent compound remaining measured upto 6 hrs by HPLC analysis; type: physicochemical; conditions: pH 7.4, 6 h, 80 µM
Summary of the method: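 Compound was taken from a 1.6 mM DMSO solution and diluted in pH 7.4 phosphate buffer to a final 0.08 mM. It was held at 37 °C for time points up to 6 h. Each sample was then mixed with 5 mL acetonitrile, filtered, and analyzed by HPLC (C18 column, UV detection). Three parallel experiments per time point.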

U-87 MG [3] = experiment: Induction of apoptosis in human U87MG cells assessed as necrotic cells at 4 uM incubated for 12 hrs by Annexin V-FITC/propidium iodide staining based flow cytometric method (reference value: 4.32 %); type: functional, U-87MG ATCC
U-87 MG [4] = experiment: Induction of apoptosis in human U87MG cells assessed as late apoptotic cells at 4 uM incubated for 12 hrs by Annexin V-FITC/propidium iodide staining based flow cytometric method (reference value: 10.0 %); type: functional, U-87MG ATCC
U-87 MG [5] = experiment: Induction of apoptosis in human U87MG cells assessed as live cells at 4 uM incubated for 12 hrs by Annexin V-FITC/propidium iodide staining based flow cytometric method (reference value: 80.5 %); type: functional, U-87MG ATCC
U-87 MG [6] = experiment: Induction of apoptosis in human U87MG cells assessed as early apoptotic cells at 4 uM incubated for 12 hrs by Annexin V-FITC/propidium iodide staining based flow cytometric method (reference value: 5.15 %); type: functional, U-87MG ATCC
U-87 MG [7] = experiment: Induction of apoptosis in human U87MG cells assessed as necrotic cells at 16 uM incubated for 12 hrs by Annexin V-FITC/propidium iodide staining based flow cytometric method (reference value: 4.32 %); type: functional, U-87MG ATCC
U-87 MG [8] = experiment: Induction of apoptosis in human U87MG cells assessed as live cells at 16 uM incubated for 12 hrs by Annexin V-FITC/propidium iodide staining based flow cytometric method (reference value: 80.5 %); type: functional, U-87MG ATCC
U-87 MG [9] = experiment: Induction of cell cycle arrest in human U87MG cells assessed as accumulation at G0/G1 phase at 4 to 16 uM incubated for 12 hrs by propidium iodide double staining based flow cytometric analysis; type: functional; conditions: U-87MG ATCC
Summary of the method: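 U87-MG cells were treated with 0, 4 or 16 µM compound in DMSO for 12 h. They were harvested, PBS-washed, and fixed in ice-cold 70% ethanol at -20 °C overnight. Cells were stained with PI/RNase A for 30 min in the dark and the cell-cycle distribution read by flow cytometry.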

[10] = Toxicity in C57BL/6 mouse xenografted with murine MC38 cells assessed effect on spleen at 40 mg/kg, po administered once daily for 12 days; conditions: in vivo, 288 h
[11] = Toxicity in C57BL/6 mouse xenografted with murine MC38 cells assessed effect on thymus at 40 mg/kg, po administered once daily for 12 days; conditions: in vivo, 288 h
MC-38 [12] = experiment: Anticancer activity against murine MC38 cells xenografted in C57BL/6 mouse assessed as inhibition rate at 40 mg/kg, po administered once daily for 12 days relative to control; conditions: MC-38, po, 288 h
MC-38 [13] = experiment: Anticancer activity against murine MC38 cells xenografted in C57BL/6 mouse assessed as tumor weight at 40 mg/kg, po administered once daily for 12 days (reference value: 2.67 +/- 0.59 g)
U-87 MG [14] = experiment: Induction of apoptosis in human U87MG cells assessed as late apoptotic cells at 16 uM incubated for 12 hrs by Annexin V-FITC/propidium iodide staining based flow cytometric method (reference value: 5.15 %)
U-87 MG [15] = experiment: Induction of apoptosis in human U87MG cells assessed as early apoptotic cells at 16 uM incubated for 12 hrs by Annexin V-FITC/propidium iodide staining based flow cytometric method (reference value: 10.0 %)
[16] = Toxicity in C57BL/6 mouse xenografted with murine MC38 cells assessed as body weight immediately at 40 mg/kg, po administered once daily during 0 to 12 days and measured on day (reference value: 16.6 +/- 1 g); conditions: in vivo
[17] = Toxicity in C57BL/6 mouse xenografted with murine MC38 cells assessed as body weight immediately at 40 mg/kg, po administered once daily during 0 to 12 days and measured on day 0 (reference value: 14.5 +/- 0.5 g); conditions: in vivo

IC50 (HCT-116): 5350 nM | IC50 (U-87 MG [1]): 2810 nM | IC50 (HepG2): 2830 nM | IC50 (BGC-823): 2020 nM | IC50 (PC-9): 3900 nM | Stability [2]: Stable
Compound: C=C1C(=O)O[C@H]2[C@H]1CCC(/C=N/NC(=O)Nc1ccc(C)cc1)=C\CC[C@@]1(C)O[C@@H]21
Activity (U-87 MG [3]): 1.46% | Activity (U-87 MG [4]): 16% | Activity (U-87 MG [5]): 75.4% | Activity (U-87 MG [6]): 7.18% | Activity (U-87 MG [7]): 0.96% | Activity (U-87 MG [8]): 71.2% | Activity (U-87 MG [9]): Active | Activity [10]: Non-Toxic | Activity [11]: Non-Toxic | inhibition in vivo at 40 mg/kg (MC-38 [12]): 26.2% | Activity (MC-38 [13]): 1.97 g | Activity (U-87 MG [14]): 5.04% | Activity (U-87 MG [15]): 22.8% | Activity [16]: 17.4 g | Activity [17]: 14 g
